Screening data as filed in PubChem.
Lmaj promast = inhibitors of Leishmania major promastigote growth | inhibition, % at 10 µM | hit rate 9% among 200,000 | Leishmania major promastigotes, resazurin fluorescence viability | AID 1063; in the data active = inhibition above about 50%;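 note: promastigotes grown with compound for 44 hours at 28 °C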
S1P4 antagonist = antagonists of human S1P4 receptor; O95977; hit rate 0.26% among 220,000; inhibition, % at 4.98 µM; S1P4-expressing cells, antagonist mode, reporter read-out; in the data active = inhibition above about 29%;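 note: 0% = wells stimulated with agonist and 100% = vehicle wells without agonist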
MDM2 E3 inh = Mdm2 E3 ligase (human) inhibition. Q00987. cell-based MDM2 ubiquitination luciferase reporter, 2 h; 0 = plate control, 100 = twice control, blank-subtracted. signal enhancement, % at 5 µM. hit rate 0.11% among 210,000. AID 1230;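 active = signal enhancement of 30% or more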;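 note: luminescence tracks abundance of the self-degrading MDM2-luciferase fusion protein; higher signal means inhibition of MDM2 E3 ligase activity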
Target sequence (Q00987 whole entry, looked up, the tested form may be a part): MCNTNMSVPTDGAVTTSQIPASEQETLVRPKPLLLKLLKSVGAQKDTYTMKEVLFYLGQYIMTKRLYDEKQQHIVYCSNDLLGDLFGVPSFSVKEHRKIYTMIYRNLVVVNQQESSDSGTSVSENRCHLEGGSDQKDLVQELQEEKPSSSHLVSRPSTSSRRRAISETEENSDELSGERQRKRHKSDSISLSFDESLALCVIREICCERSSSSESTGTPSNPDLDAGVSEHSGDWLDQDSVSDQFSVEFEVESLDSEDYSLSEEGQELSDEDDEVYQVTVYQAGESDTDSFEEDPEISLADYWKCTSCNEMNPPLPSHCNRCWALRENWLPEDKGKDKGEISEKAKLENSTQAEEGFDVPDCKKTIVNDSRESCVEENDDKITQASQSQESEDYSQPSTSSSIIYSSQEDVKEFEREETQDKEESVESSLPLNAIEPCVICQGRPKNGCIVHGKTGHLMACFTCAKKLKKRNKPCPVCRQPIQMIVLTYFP
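Test system: mammalian cells stably expressing self-ubiquitinating, self-degrading MDM2 E3–luciferase fusion; Amount: 2000 cells in each well; Medium: DMEM; Schedule: 4 h settle plus 2 h compound, 37 °C; Technique: SteadyLite luciferase luminescence after 15 min room-temperature reagent incubation; Benchmarks: plate control and blank wells.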
S1P3 antag = S1P3 (human) receptor antagonism; hit rate 0.27% among 170,000; AID 485; CHO S1P3 NFAT-BLA reporter, FRET fluorescence, antagonist mode; inhibition, % at 4.98 µM;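 active = inhibition above the plate cutoff, the mean inhibition of test wells on that plate plus 3 SD, cut at about 28% in these data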;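 note: cells challenged with S1P at its EC80 of 0.8 µM; blue over green emission ratio from cleaved BLA substrate after 4 h stimulation; 0% = S1P-stimulated wells and 100% = unstimulated DMSO-only wells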
S1P4 agonist = agonists of human S1P4 receptor; activation, % at 4.98 µM; S1P4-expressing cell line, agonist reporter assay; hit rate 0.35% among 220,000; in the data active = activation above about 11%;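 note: 0% = DMSO vehicle and 100% = reference agonist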
Active calls of the source: *; . = no result given. This is one part of a sample in which hits are shown more often than they occur.

SMILES	Lmaj promast	S1P4 antagonist	MDM2 E3 inh	S1P3 antag	S1P4 agonist
COc1ccc(OC)c(S(=O)(=O)N2CCC(C(=O)Nc3cccc(C)c3)CC2)c1	99.9*	2.4	-7.1	.	1.1
S=c1[nH]nc(-c2ccccn2)n1/N=C/c1c(Cl)cccc1Cl	.	-8.4	-7.0	6.2	0.6
CC(=O)Nc1ccc2c(c1)nc1n2CCN(C2CCCCC2)C1	6.9	-17.0	-4.1	-10.1	-0.4
C/C(=C\C(=O)c1cccnc1)Nc1ccc(O)cc1	99.1*	3.9	-15.3	.	2.6
Cc1cc(C)cc(-n2c(C)nc3cc(C(=O)O)ccc32)c1	-7.2	11.1	-18.4	1.1	1.2
CC(=O)c1cccc(NC(=O)c2oc(C)nc2C)c1	71.8*	5.6	0.8	-0.9	0.1
CN(CC(O)COc1ccc(S(=O)(=O)N2CCOCC2)cc1)C1CCCCC1 (stereo not given)	96.6*	-6.2	-11.5	.	-0.3
CCCN1CCN(c2ccc(S(N)(=O)=O)cc2[N+](=O)[O-])CC1	-5.6	-2.2	-0.2	7.2	0.6
O=C(/C=C(/c1ccc(Cl)cc1)n1cncn1)c1ccccc1	94.4*	8.4	6.9	12.3	1.6
CC1CCCc2sc3nc(N4CCN(CCO)CC4)n4ncnc4c3c21 (stereo not given)	90.8*	-6.5	-15.6	-11.1	0.5
CCOC(=O)c1c(NC(=O)C(Sc2ccccc2)c2ccccc2)sc(C(=O)N(C)C)c1C (stereo not given)	98.4*	-18.0	-5.3	-6.4	-0.2
CC(=O)C1C(c2ccccc2OC(F)F)NC(=O)NC1(O)C(F)(F)F (stereo not given)	-2.8	1.1	1.4	-27.0	1.2
CN1CCCN(C(=O)/C=C/c2ccc(Cl)cc2Cl)CC1	99.4*	-4.2	-14.2	-13.6	0.2
CCN1CCS/C1=C\C=C\C1=[N+](CC)CCS1	100.4*	-8.7	-27.4	-4.0	-0.4
OC(COCC1COc2ccccc2O1)CN1CCN(c2ccccn2)CC1 (stereo not given)	70.4*	-4.4	-7.2	17.3	-0.9
O=C(NNc1ccc([N+](=O)[O-])cc1)C12CC3CC(CC(C3)C1)C2	-3.6	4.8	-0.5	.	-0.6
Cn1c(=O)c2c(ncn2CC(=O)Nc2nccs2)n(C)c1=O	.	1.3	.	-10.3	0.5
COc1ccc(NC(=O)N2CCN(c3ccc([N+](=O)[O-])cc3)CC2)cc1OC	29.2	-48.4	-9.0	-8.8	-3.6
CC1=NC(C#N)=C(C#N)NC(C)(C)C1	-6.7	-1.4	-8.6	-19.4	0.4
Cc1oc(C(C)(C)C)cc1C(=O)N1CCN(C(c2ccccc2)c2ccccc2)CC1	.	8.3	-9.3	2.1	0.4
COc1ccc(-c2cn(-c3ccc(Br)cc3)c3[n+]2CCS3)cc1	100.0*	-34.0	2.1	-4.7	0.3
Cc1ccc2cc(C(c3nnnn3CC3CCCO3)N3CCc4ccccc4C3)c(=O)[nH]c2c1 (stereo not given)	93.1*	-7.7	4.3	-15.8	-1.7
CC(C(=O)N1CCCc2c1c(=O)oc1ccc(O)cc21)N1CCc2ccccc2C1 (stereo not given)	94.6*	-1.1	-9.6	-9.6	1.6
COc1ccc(/C=C/C(=O)c2cc3c(cc2N)OCO3)cc1	25.1	-6.6	-7.2	4.3	-0.8
CC(Sc1nc(N)cc(=O)[nH]1)C(=O)Nc1cccc(Cl)c1 (stereo not given)	56.1*	-9.9	-4.5	-18.9	0.8
SMILES	Lmaj promast	S1P4 antagonist	MDM2 E3 inh	S1P3 antag	S1P4 agonist
CN(C)CCN1CCc2ccccc21	78.2*	0.3	-15.7	.	1.2
COc1cc(OC)c(OC)cc1/C=N/NC(=S)NCC1CCCO1 (stereo not given)	-2.4	9.7	-20.7	.	-0.9
Cc1cc(C)c2ccc(NN)nc2c1O	99.5*	-4.2	-13.6	.	1.9
C#CC[N+](C)(C)CCCCCCCCCC	58.1*	-13.3	-4.4	-7.5	3.4
c1ccc(CCc2nc3ccccc3[nH]2)cc1	10.8	-34.1	-13.3	-5.5	1.6
COc1ccc(C(c2nnnn2Cc2ccc(F)cc2)N2CCN(c3ccc(OC)cc3)CC2)cc1 (stereo not given)	94.4*	1.1	2.8	4.5	0.4
O=C(COC(=O)CC(c1ccccc1)c1ccccc1)NCc1ccc(Cl)cc1	68.8*	-3.7	-4.2	-1.0	-0.5
Nc1ccc(-c2n[nH]c(=O)c3ccccc23)cc1N	-5.6	-26.5	0.2	.	1.9
CCN(CC)Cc1cc(NC2=NS(=O)(=O)c3ccccc32)ccc1OC(=O)C(C)C	99.0*	0.6	-5.6	.	1.9
COc1ccccc1NS(=O)(=O)c1ccc(N/N=C/c2c(C)nn(-c3ccccc3)c2N2CCCC2)c([N+](=O)[O-])c1	99.7*	-1.3	-6.4	-11.1	0.4
C[N+]1=C(/C=C/Nc2ccccc2Cl)C(C)(C)c2ccccc21	98.1*	-11.2	-6.3	-10.3	2.9
CCOC(=O)Nc1cccc(Cl)c1C	-6.3	-15.0	2.0	-5.5	-3.0
COc1cccc(C2c3c(C)nn(-c4ccc([N+](=O)[O-])cc4)c3N=C3C(=O)Nc4ccccc4N32)c1 (stereo not given)	64.7*	6.1	-11.3	2.5	1.1
O=C(Cn1nc2ccccc2n1)N/N=C/c1cc([N+](=O)[O-])ccc1O	-4.5	-11.0	-8.2	-13.5	0.2
CCC(Sc1nc2ccc(N)cc2s1)C(=O)Nc1nccs1 (stereo not given)	54.8*	-4.2	-4.2	.	1.6
COc1ccc(-c2nnc3n2N=C(C)CS3)cc1	-4.2	14.8	-19.1	.	-1.0
COc1cccc(OC2OC3COC(C)(C)OC3C(O)C2NC(C)=O)c1 (stereo not given)	-5.0	7.3	-2.6	-5.3	-1.0
Cc1ccc(NS(=O)(=O)c2cc(OCC(N)=O)c(C)cc2Cl)cc1C	6.3	-115.1	6.0	.	1.9
Cc1cccc(NS(=O)(=O)c2cc(C(=O)OC(C)C(=O)NCc3ccc4c(c3)OCO4)ccc2C)c1 (stereo not given)	47.6	-7.2	-7.2	-27.2	0.9
O=C(CSCc1cnn(-c2ccccc2)c1-n1cccc1)N1CCN(Cc2ccccc2)CC1	96.9*	7.5	-26.0	.	-0.8
COc1cccc(/C=N/NC(=O)c2ccccc2N(Cc2ccccc2)S(=O)(=O)c2ccccc2)c1OC	90.6*	-2.1	-12.7	.	-0.4
COc1ccc(CNC(=O)/C=C/c2ccco2)cc1OC	0.3	-7.4	-2.0	-14.6	-1.5
CN1CCN(c2cc(-c3ccccc3)nc3cc(-c4ccc(F)cc4)nn23)CC1	100.1*	5.6	-6.7	.	0.5
O=C(Nc1ccccc1)N1CCCN(Cc2ccccc2F)C1	8.0	-16.9	-16.3	18.5	-0.6
Cc1ccc2c(C)c(C(=O)N(Cc3cccs3)C3CCS(=O)(=O)C3)oc2c1 (stereo not given)	87.9*	-13.8	-7.4	.	-2.4
SMILES	Lmaj promast	S1P4 antagonist	MDM2 E3 inh	S1P3 antag	S1P4 agonist
COc1ccc(NS(=O)(=O)c2cc(NC(=O)C3CCCO3)ccc2N2CCCCC2)cc1 (stereo not given)	13.8	-0.5	-5.2	11.0	0.2
c1ccc(-c2oc3ncnc(NCCCN4CCOCC4)c3c2-c2ccccc2)cc1	99.5*	-11.2	-23.6	16.4	-0.6
CCOC(=O)N1CCN(C(=S)Nc2ccc3nc(N4CCN(CC)CC4)cc(C)c3c2)CC1	71.8*	-6.8	3.0	-0.7	-0.1
COc1ccc(-c2cc3ccccc3oc2=O)cc1NC(=O)c1ccc(Br)o1	-1.5	0.2	-6.8	9.9	-3.9
CCOC(=O)c1ccc(-n2c(C)nc3ccc(Br)cc3c2=O)cc1	.	10.3	.	-1.2	2.3
BrC(=C\c1ccccc1)/C=N/N1CCN(c2ccccn2)CC1	-6.4	-4.6	-18.1	.	-2.1
CCOC(=O)C(CC)(CC)C(=O)/C=C/c1cccc(Br)c1	100.0*	5.0	.	.	-1.4
COc1ccc(NC(=O)CSc2nc(-c3ccncc3)nn2CC(=O)N2CCCC2)cc1	-7.5	-5.2	-3.0	-33.5	0.0
